Laboratory results published in the EternaBench riboswitch data.

Tested on: MS2 coat protein
Experiment: apparent Kd, MS2 coat protein; higher = weaker binding; RNA-MaP array; FMN 200 µM where present
In short: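 Green signal was scaled to red-channel RNA signal and control-cluster median Fmax, and the apparent Kd was taken as the median of filtered per-cluster binding-curve fits. The binding series used SNAP-549-labelled MS2 coat protein from 0.7 or 1.5 nM, doubling to 3 µM, on designs transcribed by stalled E. coli RNA polymerase on Illumina sequencing-chip clusters. Each series ran without and then with constant ligand in 100 mM Tris-HCl pH 7.5, 80 mM KCl, 4 mM MgCl2, BSA, DTT, yeast tRNA and Tween-20.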

[1] = designed as: ON switch for flavin mononucleotide, no ligand
[2] = ligand present: flavin mononucleotide, designed as: ON switch for flavin mononucleotide
[3] = designed as: OFF switch for flavin mononucleotide, no ligand
[4] = ligand present: flavin mononucleotide, designed as: OFF switch for flavin mononucleotide

GGGUACAUCGGAGGAUAUCAUGUCAAUACAUGAGGAUCACCCAUGUCGAUGGAGACAUCGGAGAUUGAGAAGGCCGAUGUACCG
apparent Kd [1]: 0.0665 µM | apparent Kd [2]: 0.00699 µM

GGGUACAUCGGAGGAUAUCAUGUGAAUACAUGAGGAUCACCCAUGUCGAUGGAGACAUCGGAGAUUGAGAAGGCCGAUGUACCG
apparent Kd [1]: 0.446 µM | apparent Kd [2]: 0.0151 µM

GGGUACAUGGGAGGAUAUCCUCAAGAGACAUGAGGAUCACCCAUGUAUUAUAUGCCUCAUGGCAUGGAGAAGGCCCAUGUACCG
apparent Kd [1]: 0.188 µM | apparent Kd [2]: 0.16 µM

GGGUACAUGGGAGGAUAUGGGAAGAUACAUGAGGAUCACCCAUGUUUAAGAAUGCCGAGAGGCAACUAGAAGGCCCAUGUACCG
apparent Kd [1]: 1.04 µM | apparent Kd [2]: 0.049 µM

GGGUACAUGGGAGGAUAUGGGACAUGAGGAUCACCCAUGUGAAAAUUAAAUAUGCCGAGAGGCAACUAGAAGGCCCAUGUACCG
apparent Kd [1]: 0.0311 µM | apparent Kd [2]: 0.0153 µM

GGGUACGCAGGAUAUACAUGAAAAAAAAAAAAAAAAAAAAAACAUGAGGAUCACCCAUGUAGAAGGGCGUAUCC
apparent Kd [3]: 0.232 µM | apparent Kd [4]: 0.571 µM

GGGUAGAUCGGAGGAUAUCAUGUAAAUACAUGAGGAUCACCCAUGUCGAUGGAGACAUCGGAGAUUGAGAAGGCCGAUGUACCG
apparent Kd [1]: 0.166 µM | apparent Kd [2]: 0.0084 µM

GGGUAUAUUACAUGAGGAUCACCCAUGUCAGAAAGGGUAAUCAGAAGGUACUAUUAGAGAAAGAGUAAGGAUAUGAUUAUACCC
apparent Kd [1]: 0.176 µM | apparent Kd [2]: 0.0227 µM

GGGUCAAUCUUUAGGUGGCGAGACUAGGAUAUGAGUGGUCCCACAUGAGGAUCACCCAUGUGUACUUAGAAGGAGUAGCGCCGU
apparent Kd [1]: 0.16 µM | apparent Kd [2]: 0.184 µM

GGGUGACAUGAGGAUCACCCAUGUCAGGAUAUGCGCGCGCGCGCGAAAGUGUGUGUGUGUAGAAGGGACUGCCC
apparent Kd [3]: 0.0496 µM | apparent Kd [4]: 0.0812 µM

GGUAAGAUGCAGAAGGUGUUAGCUAGAGCUACGACAUGAGGAUCACCCAUGUACUAGAAACAGUACAAGGAUAUGCAUCUUACA
apparent Kd [1]: 0.0171 µM | apparent Kd [2]: 0.00612 µM

GGUACACAUGAGGAUCACCCAUGUCAGGAUAUCUGGAUACUCUUUAUUUUAGAUAUCCAGAGAAGGGACGUGCC
apparent Kd [3]: 0.0308 µM | apparent Kd [4]: 0.0409 µM

GGUACCAUCGCAGGAUAUGCUUUCCUUUGGGAAGCAGAAGGGUGUAACAUGAGGAUCACCCAUGUGGUGCCAGGGCGUGAGCCU
apparent Kd [1]: 0.862 µM | apparent Kd [2]: 0.0487 µM

GGUACUCAAAGAGUACCAAUACGAACAUGAGGAUCACCCAUGUAGGAUAUGAAAACGCCGGAGUAGCAGAAGGACAUGUGCCUA
apparent Kd [3]: 0.0114 µM | apparent Kd [4]: 0.0111 µM

GGUACUCAAAGAGUACCAAUACGAACAUGAGGAUCACCCAUGUAGGAUAUGCUACUCAAAGAGUAGCAGAAGGACAUGUGAAAU
apparent Kd [3]: 0.0715 µM | apparent Kd [4]: 0.38 µM

GGUACUCAAAGAGUACCAAUACGAACAUGAGGAUCACCCAUGUAGGAUAUGCUACUCAAAGAGUAGCAGAAGGACAUGUGCCUU
apparent Kd [3]: 0.0314 µM | apparent Kd [4]: 0.252 µM

GGUACUCAAAGAGUACUUGGUCGAACAUGAGGAUCACCCAUGUAGGAUAUGCUAAGCAAGAAGUAGCAGAAGGACAUGUGCAGC
apparent Kd [3]: 0.0148 µM | apparent Kd [4]: 0.0565 µM

GGUAUGGACAGAGGAUAUACCGAUAGGAGAUACUAUCGACUAUUCCUCACAUGAGGAUCACCCAUGUAGAAGGCUGUCCAUACG
apparent Kd [3]: 0.017 µM | apparent Kd [4]: 0.0655 µM

GGUCGUCACAUUAACAUGAGGAUCACCCAUGUCAAAAGACAUGAGGAUAUGCAUAAUAAUAUAAAGCAGAAGGCAUGGACGACC
apparent Kd [1]: 0.24 µM | apparent Kd [2]: 0.0144 µM

GGUCUAGGCGAAGGAUAUCCGUCGCGAGAUACUGGAGAAGGUCGCCUUGAUACAUGAGGAUCACCCAUGUGGCGGGUGAACCAA
apparent Kd [3]: 0.0985 µM | apparent Kd [4]: 0.0193 µM

GGUCUGAUAUGAGGAUAUGCUCAGGAAUACUGAGCAGAAGGCAUGUGAAAACAUGAGGAUCACCCAUGUAUGAUCUACAGACCA
apparent Kd [1]: 0.047 µM | apparent Kd [2]: 0.0218 µM

GGUCUGAUAUGAGGAUAUGCUCAGGAAUACUGAGCAGAAGGCAUGUGAAAACAUGAGGAUCACCCAUGUGAUCAAUACAGACCA
apparent Kd [1]: 0.147 µM | apparent Kd [2]: 0.0237 µM

GGUGACCUUGUAAGGAUAUCGAAUUUAGAUGAGCACGAGAAGGUACAUGAGGAUCACCCAUGUCUGCGGUAACU
apparent Kd [3]: 0.0508 µM | apparent Kd [4]: 0.102 µM

GGUGAGCAAGGAUAUACAUGAGGAUCACCCAUGUGAGAUGCGCAGGGCCCGAUGAUAGGUAGAAGGUGCGUCAC
apparent Kd [3]: 0.0345 µM | apparent Kd [4]: 0.0728 µM

GGUGCACGCACAGGAUAUCCGGCGGAGCUCGUCGGAGAAGGGUGACAUGAGGAUCACCCAUGUACGUGCAACCCAGUUUGAGAG
apparent Kd [1]: 0.0452 µM | apparent Kd [2]: 0.0307 µM

GGUGCCAUGUAGAAGGCAGAUCUGAUUCAGAUCUGAGGAUAUACAUGAGGAUCACCCAUGUAAAGCCACCGCACGAGAGUGCAA
apparent Kd [3]: 0.0702 µM | apparent Kd [4]: 0.19 µM

GGUGCGUAUGUGAGGAUAUGCUGGUCCUUGGAUCCGCAGAAGGCACAUGAGGAUCACCCAUGUGGUGUCGUACC
apparent Kd [3]: 0.299 µM | apparent Kd [4]: 0.0276 µM

GGUGCGUUUGUGAGGAUAUGCUGGUCCUUGGUUCCGCAGAAGGCACAUGAGGAUCACCCAUGUGGUGUCGUACC
apparent Kd [3]: 0.195 µM | apparent Kd [4]: 0.373 µM

GGUGGACAUGAGGAUCACCCAUGUGAGGAUAUCGGCCGGCUAGUGGUGGCUGGCUUCUCGAGAAGGCGCAUAGU
apparent Kd [3]: 0.0618 µM | apparent Kd [4]: 0.0997 µM

GGUGGACAUGAGGAUCACCCAUGUGAGGAUAUCGGCUGGCUAGCGGCGGAUGGCUUCUCGAGAAGGCGCAUAGU
apparent Kd [3]: 0.0802 µM | apparent Kd [4]: 0.0675 µM

GGUGGCGUGAUAACGCUAGCUAUAACAUGAGGAUCACCCAUGUAGGAUAUCCCGCCGUGAGGGCGGGAGAAGGACAACCGAUGG
apparent Kd [3]: 0.0285 µM | apparent Kd [4]: 0.0308 µM

GGUUAUAUAACAUGAGGAUCACCCAUGUGAGUGGUCCGAAUAUAGGAUAUCCACACGAGAAGUGUGGAGAAGGAUAAUUUAUUA
apparent Kd [3]: 0.0407 µM | apparent Kd [4]: 0.206 µM

GGUUGGCGAGGAUAUACAUGAGGAUCACCCAUGUGAGAGAAAAAAGUGAGGAAGAAAAGUAGAAGGCGCUGACG
apparent Kd [3]: 0.0281 µM | apparent Kd [4]: 0.123 µM

GGUUGGCGAGGAUAUACAUGAGGAUCACCCAUGUGGUCCUGCGGUGGUAUCGCCCUUUGUAGAAGGCGCGGGUC
apparent Kd [3]: 0.112 µM | apparent Kd [4]: 0.117 µM

GGUUGGCGAGGAUAUACAUGAGGAUCACCCAUGUGGUCCUGUGAAAAAAAAAACCUUUGUAGAAGGCGCGGGUC
apparent Kd [3]: 0.292 µM | apparent Kd [4]: 0.281 µM

GGUUGUCAUAGUCAUCCUUUCCGUACAUGAGGAUCACCCAUGUAGGAUAUGCUACUCACAGAGUAGCAGAAGGGCGUGUGUCUU
apparent Kd [3]: 0.019 µM | apparent Kd [4]: 0.0196 µM

GGUUGUCAUAGUCAUCCUUUCCGUACAUGAGGAUCACCCAUGUAGGAUAUGCUACUCACAGUGUGGCAGAAGGGCGUGUGUCUU
apparent Kd [4]: 0.0194 µM

GGUUUGGGAGGAUAUGGUUUUAAUAACAUGAGGAUCACCCAUGUAAAUAGAUCUUCGAGGCCAGAAGGCUCGGGCC
apparent Kd [3]: 0.0638 µM | apparent Kd [4]: 0.12 µM

GGUUUUUCUGAGGAUAUUGCAUCACCCGAUUUAUAAGAAGGCAGAACAUGAGGAUCACCCAUGUGGGUUUCUAG
apparent Kd [3]: 0.0194 µM | apparent Kd [4]: 0.0248 µM

GUAAAGUGAGGAUAUGGUAAUUUAAUUAUUAAUUAAUUAAUCCAGAAGGCACAUGAGGAUCACCCAUGUAAAUG
apparent Kd [3]: 0.0319 µM | apparent Kd [4]: 0.063 µM

GUAAAUCAUGUAGGAUAUGCAUGGCGAAGCUACGCAGAAGGACAUGAGGAUCACCCAUGUCUCUCCGUCUGCAUACAGACGGAG
apparent Kd [3]: 0.0269 µM | apparent Kd [4]: 0.23 µM

GUAAAUCAUGUAGGAUAUGCAUGGCGAAGCUACGCAGAAGGACAUGAGGAUCACCCAUGUCUGUCCGUCUGCGAACAGACGGAC
apparent Kd [3]: 0.0234 µM | apparent Kd [4]: 0.174 µM

GUAAAUCAUGUAGGAUAUGCAUGGCGAAGCUACGCAGAAGGACAUGAGGAUCACCCAUGUUAUAGCUACCCAGUUCGGUGGCAA
apparent Kd [3]: 0.102 µM | apparent Kd [4]: 0.22 µM

GUAAUCAGUAAUAAAAGCCCGGGCGCAGAAGGCCAGACACAUGAGGAUCACCCAUGUAUCCCUAUGGAGGAUAUGUGUCACGUG
apparent Kd [1]: 0.0727 µM | apparent Kd [2]: 0.0229 µM

GUACGUGGACAGAAGGCGACAUGAGGAUCACCCAUGUUGGCUCGCGUAUGAGCAAUCCGCAUGAUUGAGGAUAUGUCUGCGGGC
apparent Kd [3]: 0.00905 µM | apparent Kd [4]: 0.0497 µM

GUACUACAUGAGGAUCACCCAUGUACAAAUGUACGAGGAUAUGCAUGGACGAAAGUUGGUGCAGAAGGCGUAGUAC
apparent Kd [1]: 0.0249 µM | apparent Kd [2]: 0.024 µM

GUACUGUAGUGAGGAUAUACGAGCUCGAUAGAGCGGCGAUCCAUAUAUACAUGAGGAUCACCCAUGUAGAAGGCACUUCAGUAC
apparent Kd [3]: 0.00707 µM | apparent Kd [4]: 0.0965 µM

GUAGAGUAAGGAUAUGCUGAAUAGGAUAGAAUGGUUAGAAAGCAGAAGGUACAUGAGGAUCACCCAUGUAAUGU
apparent Kd [3]: 0.0232 µM | apparent Kd [4]: 0.0212 µM

GUAGAGUAGUGAGGAUAUACGAGCUCGAUAGAGCGGCGAUCCAUUAAUACAUGAGGAUCACCCAUGUAGAAGGCACUUCUCUAC
apparent Kd [3]: 0.00583 µM | apparent Kd [4]: 0.072 µM

GUAGAGUAGUGAGGAUAUACGAGUUCGAUAGAACGGCGAUCCAAUAAUACAUGAGGAUCACCCAUGUAGAAGGCACUUCUCUAC
apparent Kd [3]: 0.00933 µM | apparent Kd [4]: 0.112 µM

GUAGCAACAUGAGGAUCACCCAUGUAGGAUAUCGCUAUUGUAAUCAUGAAACAUGAUUACAAUAGCGAGAAGGACAUAUGCUAG
apparent Kd [3]: 0.0149 µM | apparent Kd [4]: 0.0128 µM

GUAGCAAUCGGAGGAUAUUCAUACCGGAAACGGACAUGAGGAUCACCCAUGUCGCGAAAGCGUUGGGAGAAGGCCGAUUGCUAC
apparent Kd [1]: 0.22 µM | apparent Kd [2]: 0.0213 µM

GUAGCAUAAUCAGGAUAUUCAGCGAAUAGAUAGACAUGAGGAUCACCCAUGUGGCGAAAGCCUAGGGAGAAGGGAUAAUGCUAC
apparent Kd [1]: 0.2 µM | apparent Kd [2]: 0.0358 µM

GUAGCAUACAGAGGAUAUCUUUACCGGAAACGGACAUGAGGAUCACCCAUGUGGCGAAAGCCUAGGGAGAAGGCUGAAUGCUAC
apparent Kd [1]: 0.0116 µM | apparent Kd [2]: 0.0123 µM

GUAGCAUACCGAGGAUAUCUAUACCGGAAACGGACAUGAGGAUCACCCAUGUGGCGAAAGCCUUGGGAGAAGGCGGAAUGCUAC
apparent Kd [1]: 0.0208 µM | apparent Kd [2]: 0.0116 µM
